Source: paper PMC3683132 (ACS chemical biology, 2013)

Tests used:
[1] = test system: insulin receptor (IR) pre-mRNA alternative splicing; assay: IR splicing assay; format: cell-based; conditions: 50 µM, DM1 cell model
[2] = test system: (CUG)960 foci in HeLa cells transfected with DMPK-CUG960 and GFP-MBNL1; assay: FISH / confocal microscopy of ribonuclear foci in fixed DM1 cell model; format: cell-based; conditions: 50 µM, 48 h
Procedure, shortened: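 HeLa cells (ca. 120,000/well, on coverslips) were co-transfected next day at 70–80% confluence with 500 ng DMPK–CUG960 (or CUG0 control) and 500 ng GFP-MBNL1 plasmids using Lipofectamine. After 4 h the medium was changed and test compound added (20–100 µM) for two days; 50 µM spermine served as the control compound. Cells were fixed (4% PFA), permeabilized and probed with Cy3-(CAG)10 for 2 h at 37 °C. Nuclei were stained with TO-PRO-3 and scored by confocal microscopy; results are mean ± standard error of ≥3 independent experiments with two-tailed p-values.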

**Q.** What does the source list for NCCCNCCCCNCCCN [spermine, reference compound]?
**A.** effect on the IR mis-splicing [1]: no effect; effect on (CUG)960 foci [2]: no effect
